Screens from PubChem BioAssay.
CHRM4 PAM: positive allosteric modulators of human muscarinic M4 receptor | CHO-K1 hM4/Gqi5, Fluo-8 calcium fluorescence, ACh EC20; 0% = ACh EC20, 100% = maximal ACh | AID 624126 | P08173 | activation, % at 3 µM | 360,000 compounds, 0.4% hits;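 active = activation above its plate's cutoff, the mean activation of sample wells plus 3 SD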
Target sequence (P08173 whole entry, looked up): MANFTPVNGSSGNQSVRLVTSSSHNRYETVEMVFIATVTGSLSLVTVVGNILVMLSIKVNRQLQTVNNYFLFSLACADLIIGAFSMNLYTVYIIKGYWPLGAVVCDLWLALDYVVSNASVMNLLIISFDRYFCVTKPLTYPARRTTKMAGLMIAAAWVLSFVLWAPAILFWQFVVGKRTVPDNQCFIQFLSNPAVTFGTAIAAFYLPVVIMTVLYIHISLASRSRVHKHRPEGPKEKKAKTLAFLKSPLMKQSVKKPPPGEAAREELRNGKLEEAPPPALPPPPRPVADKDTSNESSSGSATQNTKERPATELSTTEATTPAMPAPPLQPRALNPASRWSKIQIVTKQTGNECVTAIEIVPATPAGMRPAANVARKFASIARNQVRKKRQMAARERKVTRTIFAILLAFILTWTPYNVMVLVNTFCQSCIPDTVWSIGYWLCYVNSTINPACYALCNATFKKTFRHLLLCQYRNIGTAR
M5 ag: CHRM5 agonism in calcium assay | activation, % at 3 µM | CHO-K1 hM5 cells, Fluo-8 calcium fluorescence; 0% DMSO wells, 100% maximal acetylcholine response | 360,000 compounds, 0.19% hits;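 active = activation above the run's mean over test compounds plus 3 SD, cut at about 23% in these data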;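 note: signal is peak over basal fluorescence ratio across the kinetic read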
CHRM4 antagonist: antagonists of human muscarinic M4 receptor (CHRM4); P08173; CHO-hM4 cells, ACh EC80, Fluo-8 calcium fluorescence; inhibition, % at 3 µM; 360,000 compounds, 0.73% hits;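 active = inhibition above its plate's cutoff, the mean inhibition of sample wells plus 3 SD, cut at about 27% in these data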;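 note: 0% = acetylcholine EC80 with DMSO and 100% = DMSO without agonist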
CHRM4 agonist: agonists of human muscarinic M4 receptor (CHRM4) | CHO-K1 hM4/Gqi5, Fluo-8 calcium fluorescence; vehicle 0%, full acetylcholine response 100% | 360,000 compounds, 0.14% hits | activation, % at 3 µM | P08173;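 active = activation above the run mean over all test wells plus 3 SD, cut at about 32% in these data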;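 note: peak over basal fluorescence ratio per well then scaled between controls; 0% = DMSO wells and 100% = acetylcholine at EC100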
M5 antag: blocks acetylcholine activation of human M5 receptor | P08912 | CHO-hM5 cells, Fluo-8 calcium fluorescence, ACh EC80 | inhibition, % at 3 µM | 360,000 compounds, 0.59% hits;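 active = inhibition above a per-plate cutoff, the mean of that plate's test compounds plus 3 SD, cut at about 27% in these data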;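 note: 0% = acetylcholine EC80 with DMSO and 100% = DMSO without agonist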
CHRM5 PAM: CHRM5 positive allosteric modulation | P08912 | CHO-K1 hM5, Fluo-8 calcium, ACh EC20 PAM; 0% = ACh EC20, 100% = ACh EC100 | AID 624038 | activation, % at 3 µM | 360,000 compounds, 0.3% hits;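 active = activation above the run cutoff, the mean activation of all test compounds plus 3 SD, cut at about 18% in these data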
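System: CHO-K1 cell line with stable human muscarinic M5 receptor expression | Also added: EC20 acetylcholine as agonist stimulus | Compound: One concentration, 3 µM final (nominal) | Timing: Fluo-8 loading 80 min at 37 °C plus 30 min room temperature | Measured by: Fluo-8 calcium dye fluorescence, kinetic read | Read-out basis: % activation, ACh-normalized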
Starred values were filed as active, the others as inactive. Rows were chosen to be rich in hits. Some 1.8% of all compounds tested hit in one or more screens of this group.

SMILES	CHRM4 PAM	M5 ag	CHRM4 antagonist	CHRM4 agonist	M5 antag	CHRM5 PAM
COc1cc(CN2C[C@@H](CO)O[C@@H](n3cnc4c(N5CCN(C)CC5)ncnc43)C2)cc(OC)c1OC	2	-1	-5	0	6	-3
Nc1c(C(=O)C2CC2)sc2nc(-c3ccccc3)cc(C(F)(F)F)c12	5	2	-1	2	1	20*
CCN1CCN(c2ccc(NC(=O)c3cccc(OCc4ccccc4)c3)cc2)CC1	-24	-8	18	9	33*	-19
C=CCc1cc(C=O)cc(OC)c1OCc1ccc(C(=O)O)cc1	20*	-2	-4	1	-9	18
CC1(C(O)(C#CC[N+]2(C)CCCCC2)c2ccccc2)CCCC1 (stereo not given)	-21	-10	99*	0	100*	-20
Cc1noc(C)c1C(=O)Nc1nnc(-c2ccccc2)s1	4	1	-2	3	0	-2
COc1ccc(-c2csc(N(CCCN(C)C)C(=O)c3ccc(Br)cc3)n2)cc1	47*	-6	23	16	4	-4
CC(=O)c1cccc(NC(=O)C(=O)Nc2cccc3ccccc23)c1	17	2	-16	2	-9	11
C(=C\c1ccccc1)/CN1CCN(C(c2cccc3ccccc23)c2nnnn2Cc2ccccc2)CC1 (stereo not given)	-11	-3	6	2	38*	-22
CC1(c2nnnn2Cc2ccccc2)CCC(=O)N1Cc1cccc(C(F)(F)F)c1 (stereo not given)	10	8	-5	2	-1	3
Cc1cc(O)c(-c2cc(C(=O)Nc3ccc(S(=O)(=O)N4CCOCC4)cc3)[nH]n2)cc1C	-16	6	20	17	2	-1
O=C(CCCCCn1c(=S)[nH]c2cc3c(cc2c1=O)OCO3)N1CCN(Cc2ccccc2)CC1	-6	-3	2	5	5	-2
Cn1cnc(S(=O)(=O)N2CCCCC2c2cc(C(=O)Nc3ccccc3Cl)no2)c1 (stereo not given)	7	1	-13	3	11	-2
COc1ccc(/C=C/C(=O)NC(=S)N2CCN(c3ccccn3)CC2)cc1OC	-16	-3	11	13	19	-14
CCCCn1c(N)c(N(CC(C)C)C(=O)CSc2n[nH]c(-c3ccc(C)cc3)n2)c(=O)[nH]c1=O	1	-2	-8	0	-10	11
CCC(=O)OCCNc1cc(SCCC(=O)OC)c2nonc2c1[N+](=O)[O-]	2	-5	-6	2	4	-5
COC1OC(c2ccccc2)=C(c2ccc(C(N)=O)cc2)c2ccc(F)cc21 (stereo not given)	9	0	-7	2	1	-3
COc1ccc(NC(=O)c2cc(-c3ccc(F)cc3OC)n[nH]2)c(C)c1	-12	3	0	12	-2	-8
O=S(=O)(Nc1ccon1)c1ccc(Br)cc1	1	-5	0	0	8	-2
CCc1noc(N)c1C(=O)Nc1ccc(F)c(Cl)c1	3	-5	-1	1	-10	22*
CN1CCC(OC(=O)c2ccccc2Cl)CC1	-11	-11	2	1	34*	-21
O=C(Nc1ccccc1-c1ccccc1)NC1CC2CCCC(C1)N2Cc1ccc(F)cc1 (stereo not given)	-23	-10	58*	1	34*	-20
OC(C#CCN1CCCC1)(c1ccccc1)c1cccc(F)c1 (stereo not given)	-16	-8	94*	2	98*	-19
Cc1ccc(C(=O)OC(C)C(=O)Nc2ccc3c(c2)OCO3)c(O)c1 (stereo not given)	-3	2	3	1	6	-10
